This is an account of results in ChEMBL document CHEMBL3632461 (J Med Chem, 2015).

The term Ki denotes a dissociation constant, usually derived from enzyme kinetics or from competition with a known ligand. A word on the IC50: it is the midpoint of a concentration-inhibition curve. Low readings indicate higher potency, high ones lower potency. For orientation: Papp means a coefficient for how fast a substance crosses the barrier. In general, fraction unbound refers to the share of the substance not bound to proteins or other matrix. Read a high fraction unbound as weak binding. Broadly, the Tmax is the time from dosing to the highest level.

The target in data set [1] is T1, Thyroid peroxidase (Homo sapiens) (UniProt P07202).
T1 sequence (whole entry): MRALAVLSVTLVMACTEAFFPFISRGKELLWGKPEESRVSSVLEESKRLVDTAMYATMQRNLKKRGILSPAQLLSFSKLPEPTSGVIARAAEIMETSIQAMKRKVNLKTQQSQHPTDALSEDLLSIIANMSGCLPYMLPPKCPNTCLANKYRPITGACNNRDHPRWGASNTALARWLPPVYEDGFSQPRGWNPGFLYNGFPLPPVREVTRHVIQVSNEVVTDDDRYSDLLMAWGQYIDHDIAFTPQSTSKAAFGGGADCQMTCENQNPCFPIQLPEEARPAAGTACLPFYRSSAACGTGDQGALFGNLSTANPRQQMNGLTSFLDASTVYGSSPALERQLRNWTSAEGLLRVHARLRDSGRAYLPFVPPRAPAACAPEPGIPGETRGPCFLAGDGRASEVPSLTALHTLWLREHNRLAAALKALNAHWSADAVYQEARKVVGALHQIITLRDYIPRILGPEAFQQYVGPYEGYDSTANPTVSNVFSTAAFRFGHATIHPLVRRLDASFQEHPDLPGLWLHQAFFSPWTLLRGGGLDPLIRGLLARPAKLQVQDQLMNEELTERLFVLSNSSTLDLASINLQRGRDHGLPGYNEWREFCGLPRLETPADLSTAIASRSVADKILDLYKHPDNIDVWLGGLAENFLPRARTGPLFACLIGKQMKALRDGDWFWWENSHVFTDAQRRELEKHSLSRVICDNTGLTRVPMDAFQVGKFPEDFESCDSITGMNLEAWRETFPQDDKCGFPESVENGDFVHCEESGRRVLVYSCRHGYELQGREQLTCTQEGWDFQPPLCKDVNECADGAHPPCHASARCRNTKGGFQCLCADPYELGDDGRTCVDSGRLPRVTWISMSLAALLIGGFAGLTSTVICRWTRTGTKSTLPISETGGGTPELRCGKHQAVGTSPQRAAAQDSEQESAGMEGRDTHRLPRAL
The data set is described as follows: Inhibition of TPO (unknown origin) using Amplex Red as substrate assessed as formation of resorufin by measuring ratio of Kinact to Ki measured every 20 secs by spectrophotometric analysis. The procedure, abridged: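 Amplex Red oxidation to resorufin in 50 mM sodium phosphate pH 7.4, 150 mM NaCl, 1 mM DTPA, 2 μM H2O2, 30 μM Amplex Red, 2% DMSO. Reaction started by adding TPO. Background rate measured with bovine catalase added and subtracted. Fluorescence (ex 530/em 580) read every 20 s at room temperature. kinact/KI taken from initial rates over the first 300 s. Geometric mean of at least two experiments.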

Data set [2] concerns the target T2, Myeloperoxidase (Homo sapiens) (UniProt P05164).
T2 sequence (whole entry): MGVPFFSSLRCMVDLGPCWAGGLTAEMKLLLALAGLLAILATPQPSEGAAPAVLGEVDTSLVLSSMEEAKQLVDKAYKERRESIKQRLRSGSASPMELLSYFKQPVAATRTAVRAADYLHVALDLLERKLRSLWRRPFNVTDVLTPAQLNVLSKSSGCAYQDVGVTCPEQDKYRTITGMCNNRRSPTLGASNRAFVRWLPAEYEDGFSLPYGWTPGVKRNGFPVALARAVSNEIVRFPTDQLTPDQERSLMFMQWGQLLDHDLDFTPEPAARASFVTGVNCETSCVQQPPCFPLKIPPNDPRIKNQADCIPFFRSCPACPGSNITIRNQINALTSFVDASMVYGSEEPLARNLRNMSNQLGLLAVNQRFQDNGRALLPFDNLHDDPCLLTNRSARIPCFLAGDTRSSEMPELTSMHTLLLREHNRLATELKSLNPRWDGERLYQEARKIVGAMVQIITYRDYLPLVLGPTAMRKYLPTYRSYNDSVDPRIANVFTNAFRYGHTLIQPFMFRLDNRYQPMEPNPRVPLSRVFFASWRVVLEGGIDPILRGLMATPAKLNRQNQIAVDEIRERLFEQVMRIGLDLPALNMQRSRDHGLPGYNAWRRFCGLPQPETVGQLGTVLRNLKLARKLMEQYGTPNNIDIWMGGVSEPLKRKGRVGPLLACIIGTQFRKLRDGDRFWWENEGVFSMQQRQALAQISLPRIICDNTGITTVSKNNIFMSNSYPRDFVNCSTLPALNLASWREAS
The data set is described as follows: (§1) Inhibition of peroxidase activity of MPO isolated from human polynuclear leukocytes using Amplex Red as substrate assessed as formation of resorufin measured every 20 secs by spectrophotometric analysis.

In data set [3] the target is T3, Myeloperoxidase (Homo sapiens, UniProt P05164).
T3 sequence (P05164 whole entry): T2 sequence (whole entry)
The description is as §1.

Data set [4] has as its target T3, Myeloperoxidase. The data set is described as follows: Irreversible inhibition of MPO in LPS-stimulated human whole blood after 4 hrs by Amplex Red/H2O2-based fluorescence plate reader analysis. The method, boiled down:
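Heparinized whole blood from healthy human volunteers, stimulated with bacterial LPS and incubated with compound for 4 h. MPO captured on anti-MPO antibody plates and washed; residual activity measured with Amplex Red and H₂O₂. IC₅₀ reported as geometric mean [90% CI].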

Data set [5] can be described thus: Apparent permeability across RRCK cells. Format: ADME, cell-based, Canis lupus familiaris, MDCKII-LE. The note with it: dog, MDCK. The procedure, abridged: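 Passive permeability measured in Ralph−Russ canine kidney (RRCK) cells, a low-transporter line isolated from Madin−Darby canine kidney cells; reported as P_app (10⁻⁶ cm/s).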
The nature of data set [6]: Fraction unbound in human plasma by equilibrium dialysis method. Format: ADME, cell-free. The procedure, abridged: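 Fraction unbound in human plasma measured by equilibrium dialysis; mean of three individual determinations.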
The test system of a further data set is Liver microsome. The data set is described as follows: Intrinsic apparent clearance in human liver microsomes. Format: ADME. The procedure, abridged: (§2)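 Stability incubations in NADPH-supplemented human liver microsomes or cryopreserved human hepatocytes. Total apparent intrinsic clearance scaled from the in vitro half-life; microsomes reported per mg protein, hepatocytes per 10⁶ cells.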

The subject of another data set is Hepatocyte. The data set is described as follows: Intrinsic apparent clearance in human hepatocytes assessed per 10^6 cells. Format: ADME, cell-based. The procedure, abridged:
as §2

A short description of data set [7]: Elimination half life in Wistar rat at 1 mg/kg, iv and 3 or 5 mg/kg, po. The class given is ADME, organism-based. To be noted: in vivo, read-out: beta t1/2 (converted). The procedure, abridged:
(§3)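 Male CD-1 mice (25−35 g), cannulated Wistar-Han rats (250 g), beagle dogs (12 kg) and cynomolgus monkeys (7 kg), fasted overnight and fed 1.0 or 2.0 h after dosing. iv 1 mg/kg in saline or 12% sulfobutyl ether β-cyclodextrin; po 3 or 5 mg/kg in 0.5% methylcellulose. Parameters calculated from plasma concentration−time data; mean ± SD for n = 3, individual values for n = 2.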

Data set [8] is described as follows: Elimination half life in Beagle dog at 1 mg/kg, iv and 3 or 5 mg/kg, po. The class given is ADME, organism-based, Canis lupus familiaris. To be noted: in vivo, read-out: beta t1/2 (converted). The procedure, abridged: as §3
A short description of data set [9]: Tmax in Wistar rat at 3 or 5 mg/kg, po. Format: ADME, organism-based. To be noted: in vivo. The procedure, abridged: (§4)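 Male animals (CD-1 mice 25−35 g, cannulated Wistar-Han rats 250 g, beagle dogs 12 kg, cynomolgus monkeys 7 kg), fasted overnight and fed 1.0 or 2.0 h after dosing, water ad libitum. Oral dose 3 or 5 mg/kg in 0.5% methylcellulose. Parameters calculated from plasma concentration−time data; mean ± SD for n = 3, individual values for n = 2.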

Data set [10] can be described thus: Tmax in Beagle dog at 3 or 5 mg/kg, po. Format: ADME, organism-based, Canis lupus familiaris. To be noted: in vivo. The method, boiled down:
as §4

Bounds are passed on as bounds.

Turning to `COc1ccc(-c2cc(=O)[nH]c(=S)n2CCN)c(OC)c1`, the log(ratio) in data set [1] was under 0.5. The pKinact in [2] was determined as 2.61. Also, the Ki on Myeloperoxidase [3] is 174 nM. For the same compound, at Myeloperoxidase [4], 500 nM corresponded to half-maximal inhibition (IC50). Also, the Papp in data set [5] came out at 3.5 ×10⁻⁶ cm/s. This compound also had a fraction unbound in data set [6] of 0.7. Further, the CLH(app) with Liver microsome came to 8.8 µL/min/mg; with Hepatocyte, 2.9 µL/min. Further, the figures for the half-life in data set [7] and in [8] were 66 min and 342 min, respectively. In addition, the Tmax in data set [9] turned out to be 22.8 min; in data set [10], 78 min.
In the case of `COc1ccc(-c2cc(=O)[nH]c(=S)n2CCO)c(OC)c1`, the log(ratio) in [1] is under 0.5. In addition, in [2], the pKinact stood at 2.34. Besides, the Ki at Myeloperoxidase [3] was 151 nM. The compound further displayed an IC50 against Myeloperoxidase [4] of 2000 nM. For the same compound, the Papp in data set [5] came out at 13 ×10⁻⁶ cm/s. This compound gave a fraction unbound in data set [6] of 0.5. The CLH(app) in the data set on Liver microsome was under 8 µL/min/mg; in the data set with Hepatocyte it was under 6 µL/min. Moreover, the values for the half-life in [7] and in [8] were 15 min and 318 min, respectively. Further, the Tmax in data set [9] was 78 min; in [10], 70.2 min.
Take `COc1ccc(OC)c(-c2cc(=O)[nH]c(=S)n2CC(N)=O)c1`: the log(ratio) in data set [1] is under 0.5. Moreover, the pKinact in data set [2] worked out at 2.38. Besides, the Ki on Myeloperoxidase [3] is 347 nM. Also, at Myeloperoxidase [4], 1500 nM corresponded to half-maximal inhibition (IC50). Further, in data set [5], the Papp was found to be 1.1 ×10⁻⁶ cm/s. Further, in data set [6], the fraction unbound is 0.6. Moreover, the CLH(app) is under 8 µL/min/mg in the data set on Liver microsome and under 6 µL/min in the data set with Hepatocyte. Further, the half-life in [7] is 22.8 min; in data set [8] it was 168 min. Further, the Tmax in [9] came to 40.2 min; in data set [10] it was 37.8 min.
With `COc1ccc(-c2cc(=O)[nH]c(=S)n2CC(N)=O)c(OC)c1`, the log(ratio) in data set [1] was under 0.5. The pKinact in data set [2] was found to be 2.41. In addition, the Ki at Myeloperoxidase [3] is 372 nM. In addition, the IC50 against Myeloperoxidase [4] is 2600 nM. Besides, in data set [5], the Papp came out at 0.8 ×10⁻⁶ cm/s. The fraction unbound in [6] was 0.5. Besides, the CLH(app) is under 8 µL/min/mg in the data set with Liver microsome and under 6 µL/min in the data set on Hepatocyte. In addition, the results for the half-life in data set [7] and in data set [8] were 45.6 min and 204 min, respectively. The values for the Tmax in [9] and in [10] were 30 min and 90 min, respectively.
As to `COc1ccc(Cl)cc1-c1cc(=O)[nH]c(=S)n1CC(N)=O` [PF-06282999], the pKinact in [2] worked out at 2.43. In [5], the Papp was 1.6 ×10⁻⁶ cm/s. The figures for the CLH(app) in the data set on Liver microsome and in the data set on Hepatocyte were under 8 µL/min/mg and under 6 µL/min, respectively. In addition, the half-life in [7] was 45 min; in [8] it was 132 min. Moreover, the figures for the Tmax in data set [9] and in [10] were 46.8 min and 42 min, respectively.
